Experimental data taken from PubChem BioAssay AID821 (SRMLSC, 2007).
Calls of active or inactive are those of the source.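 The calls were made as follows: active = compounds whose fitted half-maximal concentration for reducing fibroblast viability is 100 µM or lower; inactive = the rest.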

Test system: LL 47 lung fibroblast viability, ATP luminescence
Experiment: inhibition of LL 47 lung fibroblast growth, concentration-response curve, selectivity screen for endothelial cell growth inhibitor project, cellular system, ATP luminescence readout (AID 821)
Method in brief: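 System: LL 47 human lung fibroblast cells. Timing: overnight cell settling, then 72 h compound exposure at 37 °C. Measured by: CellTiter-Glo luminescence. Evaluation: percent viability relative to untreated wells, EC50 via 4-parameter fit.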

SMILES | EC50
CC1CC(C)CN(S(=O)(=O)c2ccc(C(=O)NCCCn3ccnc3)cc2)C1 (stereo not given) | 1.77 µM
C=CCOC(=O)C1=C(C)NC(SCC(=O)Nc2ccc(C)c(Cl)c2)=C(C#N)C1c1ccco1 (stereo not given) | 7.76 µM
COc1ccc(-c2nnc(Nc3nc4c(OC)cccc4s3)o2)cc1 | > 10 µM (inactive)
CCCCN(C)S(=O)(=O)c1ccc(C(=O)Nc2nnc(-c3cccs3)o2)cc1 | 11.5 µM
N=c1n(CCN2CCCCC2)c2ccccc2n1CC(O)c1cccc(Br)c1 (stereo not given) | 13.3 µM
O=C(NNC(=O)c1ccc([N+](=O)[O-])o1)c1ccccc1 | 11.7 µM
CCOc1cccc(-n2nnnc2-c2ccc(OC)cc2)c1 | 19.9 µM
Cc1cc2c(N=O)c(NO)ccc2[nH]1 | 2.93 µM
COc1cc(C(C[N+](=O)[O-])c2c(-c3ccccc3)cc3ccccn23)cc(OC)c1OC (stereo not given) | 18.7 µM
Cn1cc(/C=N/n2cnc3scc(-c4ccccc4)c3c2=O)c2ccccc21 | 12.9 µM
N=c1c2c(ncn1CCN1CCOCC1)Oc1ccc3ccccc3c1C2c1ccccc1 (stereo not given) | 17.5 µM
COc1ccc(NC(=O)/C(Cl)=C(/Cl)S(=O)(=O)Cc2ccccc2)cn1 | 6.19 µM
O=C(Nc1ccc(-c2nc3c(ccc4ccccc43)o2)cc1)c1ccco1 | 10.9 µM
CCc1ccc2c(c1)/C(=C/C(=O)c1cccs1)C(=O)N2 | 3.48 µM
c1ccc(-c2noc(-c3ccc4c(c3)OCO4)n2)nc1 | 10.5 µM
CCN(CCNC(=O)C1CCN(Cc2nc(-c3ccc(Cl)cc3)oc2C)CC1)c1ccccc1 | 17.8 µM
CC(=O)Nc1ccc(NC2=Nc3ccccc3N3C2=Nc2c(c(C)nn2-c2ccccc2)C3c2ccccc2)cc1 (stereo not given) | 12.2 µM
Oc1c(CN2CCN(c3ccccn3)CC2)cc(Cl)c2cccnc12 | 5.46 µM
CCN1CCN(c2cc(C)c3cc(NC(=O)c4ccc(OC)c(OC)c4)ccc3n2)CC1 | 15.2 µM
CCOC(=O)/C=C/S(=O)(=O)c1ccc(NC(C)=O)cc1 | 6.96 µM
COc1cccc2sc(Nc3nc(C)c(C(C)=O)s3)nc12 | 5.54 µM
O=C(Nc1cccnc1)c1ccc(Br)s1 | 13.1 µM
COc1cc(NC(=O)Nc2cccc(Cl)c2)c(OC)cc1NC(=O)CN1CCCCC1 | 20.3 µM

SMILES | EC50
O=C(Oc1c(CN2CCOCC2)cc(Cl)c2cccnc12)c1ccc(F)cc1 | 5.32 µM
COc1ccc(C2=Nn3c(nnc3C3CCCCC3)SC2)cc1OC | 14.1 µM
COc1cc(/C=C/c2ccc3cccc(OC)c3n2)c(OC(C)=O)c([N+](=O)[O-])c1 | 17.2 µM
Cc1ccc(-c2csc3ncnc(Sc4nnc(CN5CCCCCC5=O)o4)c23)cc1 | 5.46 µM
CCOC(=O)CSc1cccc2cccnc12 | 12.6 µM
CC(Nc1nc(N2CCCC2)nc2ccccc12)c1ccccc1 (stereo not given) | 11.7 µM
Oc1ccccc1/C=N/Nc1nccnc1Cl | 2.08 µM
Cc1ccccc1CS(=O)(=O)c1nnc([C@H](Cc2ccccc2)NC(=O)OC(C)(C)C)o1 | 13.1 µM
Cc1nc(S(=O)(=O)N(C)c2ccccc2)c(C#N)c(C)c1Cl | 18.7 µM
O=c1[nH]c(Nc2nc3ccccc3o2)nc2c1CCCC2 | 4.52 µM
Oc1ccc(Cl)cc1-c1cc(-c2ccco2)[nH]n1 | > 10 µM (inactive)
CN=C1c2cc3cc(OC)ccc3n2CCN1Cc1ccccc1 | 18.1 µM
Cn1c(=NC(=O)CCl)sc2ccccc21 | < 0.039 µM
O=C(CN1CCCC1)Nc1ccc(-c2nc3cc(NC(=O)CN4CCCC4)ccc3o2)cc1 | 7.33 µM
O=C(Nc1nccs1)c1c(O)c2cccc3c2n(c1=O)CCC3 | 15.2 µM
COc1ccc(CC(=O)Nc2ccc(-c3nc4cc(C)ccc4o3)c(O)c2)cc1OC | 18.6 µM
N=c1c2c(-c3ccccc3)c(-c3ccccc3)n(Cc3ccco3)c2ncn1Cc1ccco1 | 7.06 µM
Cc1nc(NC(=O)CSc2nc3cccnc3n2C2CCCCC2)sc1C | 8.49 µM
CN1CCN(CCCN2c3ccccc3Sc3ccc(C(F)(F)F)cc32)CC1 | 17.9 µM
CCOC(=O)c1sc(SCC(=O)Nc2ccc(N(C)C)cc2)nc1N | 11.8 µM
Cc1ccccc1CS(=O)(=O)c1nnc([C@H](CC(C)C)NC(=O)OC(C)(C)C)o1 | 14.9 µM
Oc1ccccc1-c1nnc(SCCN2CCOCC2)n1Cc1ccccc1 | 1.48 µM
O=S1(=O)C=C(Sc2nnc(-c3ccccc3)o2)c2ccccc21 | 1.71 µM

SMILES | EC50
Cc1ccc(C(=O)c2c(C)oc3c2C(=O)C(=O)c2ccccc2-3)cc1 | 3.46 µM
O=C(CCS(=O)(=O)c1ccccc1)Nc1nc2c(s1)CCCC2 | 14.3 µM
Cc1cc(NC(=O)c2cc(-c3ccncc3)nc3c(C)cccc23)no1 | 9.48 µM
O=C(/C=C/c1ccc(Cl)cc1)c1cccnc1 | 19.7 µM
COc1cc(C(=O)Oc2c(CN3CCOCC3)cc(Cl)c3cccnc23)cc(OC)c1OC | 4.05 µM
O=C(Nc1nnc(-c2ccccc2SCc2ccccc2F)s1)Nc1ccccc1F | 16.2 µM
CCC(=O)OCCNc1cc(Sc2nc3ccccc3s2)c2nonc2c1[N+](=O)[O-] | 6.76 µM
CCOc1cc(N2CCOCC2)c(OCC)cc1NC(=O)COc1cccc2cccnc12 | 6.41 µM
O=C(Oc1ccccc1-c1nnco1)c1ccc(Cl)cc1 | 5.03 µM
Cc1ccccc1NS(=O)(=O)c1ccc(N2CCCC2=O)cc1 | 16.3 µM
O=c1[nH]c2ccccc2n1C1CCN(CCCC(c2ccc(F)cc2)c2ccc(F)cc2)CC1 | 13.6 µM
Cc1cccc(N2CCN(C(=O)Cn3sc4nc(C)cc(C)c4c3=O)CC2C)c1 (stereo not given) | 9.93 µM
O=S(=O)(CCN(CCS(=O)(=O)C(F)(F)F)CC1CCCO1)C(F)(F)F (stereo not given) | 5.88 µM
CCSc1nnc(NC(=O)c2ccccn2)s1 | 16.5 µM
CCC(C)(C)n1nnnc1C(c1cc2cc(C)cc(C)c2[nH]c1=O)N1CCN(Cc2ccc3c(c2)OCO3)CC1 (stereo not given) | 9.88 µM
CC(C)c1nnc(NC(=O)CCS(=O)(=O)c2nc(-c3cccs3)cc(C(F)(F)F)n2)s1 | 12.8 µM
CCCCOc1ccc(C(=O)C(CN2CCOCC2)c2ccccc2)cc1 (stereo not given) | 6.5 µM
COc1ccc(OC)c(CCNC(=O)Cn2sc3nc(C)cc(C)c3c2=O)c1 | 11.7 µM
O=C(C#Cc1cccc([N+](=O)[O-])c1)c1ccccc1 | 18.5 µM
Oc1cccc2ccc(/C=C/c3cccs3)nc12 | 9.71 µM
CCN(CC)CCn1c(=N)n(CCOc2ccccc2)c2ccccc21 | 10.7 µM
COc1ccc(N2C(=O)CC(Sc3nnc(-c4ccccc4)o3)C2=O)cc1 (stereo not given) | 13.2 µM
O=C1C=C(c2ccc(Cl)cc2)C(=O)N1Nc1ccccc1 | 14.9 µM

SMILES | EC50
CCOC(=O)c1cnc(-n2nc(C)cc2C)nc1NCCc1ccccc1 | 14.2 µM
CCN(CC)c1ccc2c(c1)oc(=O)c1c(Cl)cc(=O)oc12 | 7.29 µM
COc1cc(NC(=O)c2cccs2)c(C(=O)OCC(=O)NCc2ccccc2)cc1OC | 20.6 µM
COc1cccc(C(=O)c2sc(NC(C)C)nc2N)c1 | 16.1 µM
CCN(CC)CCn1c2ccccc2c2cnc(N)c(C#N)c21 | 9.65 µM
COC(=O)C(CC(=O)c1ccc(Br)cc1)n1ccnc1 (stereo not given) | 14.7 µM
CC1=CC(C)(C)Nc2ccc(OC(=O)CN3C(=O)C4CCCCC4C3=O)cc21 (stereo not given) | 12.4 µM
CCC(=O)N1c2ccc(S(=O)(=O)CCC(=O)N3CCn4c3nc3ccccc34)cc2CC1C (stereo not given) | 9.63 µM
N#Cc1c(NCCN)nc(-c2ccco2)c2c1CCCC2 | 11.7 µM
COC(=O)CCS(=O)(=O)c1nc(-c2ccccc2)cc(C(F)(F)F)n1 | 14.4 µM
COc1ccc(S(=O)(=O)Nc2ccc(O)c3ccccc23)cc1 | 13.1 µM
COc1cc(N=c2ssnc2Cl)cc(OC)c1OC | 15.2 µM
Cc1sc2ncnc(NCC(C)(C)N3CCOCC3)c2c1C | > 10 µM (inactive)
Cc1sc2nc(SCC(=O)C(C)(C)C)n(Cc3ccco3)c(=O)c2c1C | 16.9 µM
COc1ccc(-c2ccc(C#N)c(SCC(=O)Nc3sc4c(c3C#N)CCC4)n2)cc1OC | 20.1 µM
O=C(c1nn2c(C(F)(F)F)cc(-c3ccco3)nc2c1Br)N1CCCc2ccccc21 | 4.78 µM
CCC(C)(C)NC(=O)C(c1ccc(C)o1)N(Cc1cccs1)C(=O)Cn1nnc2ccccc21 (stereo not given) | 13.9 µM
CN1CCN(Cc2cc(COCc3ccccc3)c3cccnc3c2O)CC1 | 2.92 µM
CCOC(=O)c1c(CC(C)C)csc1NC=O | 20.4 µM
CCOC(=O)c1c(NC(=O)CSc2nc(C)cc(C)c2C#N)sc(C(C)=O)c1C | 13.5 µM
O=c1ccsn1Cc1ccccc1 | 7.57 µM
